# Screening data: PubChem, The Scripps Research Institute Molecular Screening Center
# ARFGAP1 inhibitor: inhibitors of rat ARFGAP1 GAP activity, primary screen, biochemical, fluorescence polarization, GDP tracer; ADP-ribosylation factor GTPase-activating protein 1 (Rattus norvegicus), Q62848; Arfgap1-stimulated ARF1 GTP hydrolysis, GDP FP detection; inhibition, % at 16.5 µM; hit rate 0.26% among 360,000; AID 651572, 2012;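 active = inhibition above a per-plate limit, mean inhibition of low control wells plus 3 SD, cut at about 25% in these data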;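 note: 0% = DMSO wells with enzyme and 100% = wells lacking Arfgap1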
# Target sequence (Q62848 1-136 limits assumed): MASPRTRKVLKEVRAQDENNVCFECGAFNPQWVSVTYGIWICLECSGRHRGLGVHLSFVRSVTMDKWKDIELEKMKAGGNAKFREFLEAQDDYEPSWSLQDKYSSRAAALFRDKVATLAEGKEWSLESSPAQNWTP
#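 system = rat Arfgap1 catalytic domain, aa 1-136 | technique = FP, GDP Alexa 633 tracer displaced from anti-GDP antibody, 620/688 nm | compound = one concentration, 16.5 µM, DMSO 1.26% | medium = HEPES-based buffer, pH 7.5 | timing = compound-enzyme preincubation 20 min, reaction 120 min, detection 60 min, 25 °C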
# ZTA counter: blocks Epstein-Barr virus ZTA, an EBNA-1 counter-screen; P03206; ZTA-DNA binding, fluorescence polarization; inhibition, % at 11 µM; hit rate 0.15% among 320,000; AID 2234; in the data active = inhibition above about 33%
# Target sequence (P03206 whole entry, looked up): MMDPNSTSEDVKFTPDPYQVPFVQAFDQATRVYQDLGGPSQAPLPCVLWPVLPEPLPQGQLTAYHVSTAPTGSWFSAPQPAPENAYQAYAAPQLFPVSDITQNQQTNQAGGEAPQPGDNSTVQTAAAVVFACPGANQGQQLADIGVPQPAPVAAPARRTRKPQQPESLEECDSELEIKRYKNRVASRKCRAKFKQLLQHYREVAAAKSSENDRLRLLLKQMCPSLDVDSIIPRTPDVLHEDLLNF
# ASAP1 GAP inh: inhibitors of human ASAP1 ArfGAP activity, primary screen, biochemical, fluorescence polarization. ASAP1-stimulated ARF1 GTP hydrolysis, GDP FP detection. inhibition, % at 16.5 µM. hit rate 0.19% among 360,000; in the data active = inhibition above about 25%;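 note: 0% = vehicle with enzyme and substrate and 100% = no enzyme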
# EBNA-1 inh: EBNA-1 DNA-binding inhibitors, primary screen, biochemical, fluorescence polarization; inhibition, % at 14.8 µM; hit rate 0.34% among 300,000; in the data active = inhibition above about 28%
# ASAP1 inh confirm: ASAP1 GAP activity inhibitors, confirmation, biochemical, fluorescence polarization, human, triplicate | shares compounds with ASAP1 GAP inh | ASAP1-stimulated Arf1 GTPase, GDP fluorescence polarization | inhibition, % at 16.5 µM | hit rate 37% among 620;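 active = mean inhibition over triplicates exceeds the hit threshold derived for the earlier primary screening run, cut at about 25% in these data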
# * marks the source's active call; other numbers are inactive results; · = no result given. Hits are enriched below; roughly 0.75% of the tested compounds scored in any of these assays.
SMILES,ARFGAP1 inhibitor,ZTA counter,ASAP1 GAP inh,EBNA-1 inh,ASAP1 inh confirm
CC1(C)CC(CCC(=O)Nc2ccc(S(N)(=O)=O)cc2)C(=O)O1 (configuration not stated),-5,4,25*,-1,-4
S=C(Nc1ccc2nsnc2c1)N1CCCC1,6,-4,35*,-12,-2
COC(=O)Cc1nnn2c1CC(OC)c1cc(Br)ccc1-2 (configuration not stated),7,·,8,·,·
COc1ccc(-c2csc(NC(=O)c3ccccc3NS(=O)(=O)c3ccc(F)c(F)c3)n2)cc1,10,12,29*,10,24
COC(=O)C1=C(C)N(Cc2ccccc2C(F)(F)F)C(=NCc2ccc(OC)cc2)NC1c1cccc(Cl)c1 (configuration not stated),0,·,-3,·,·
COc1ccc(OC)c(C(C(=O)NC2CCCCC2)N(Cc2ccco2)C(=O)c2ccccn2)c1 (configuration not stated),2,-9,26*,0,-1
CCCCCCCCN1C(=O)[C@@H](CC(=O)N2CCCC2)C[C@@]2(C(=O)OC)C1=C[C@H](C1CCCC1)O[C@@H]2C,-9,·,0,·,·
Cc1ccc(-c2[nH]nc(N)c2N=Nc2ccccc2C)cc1,19,-6,27*,-8,20
Cc1cc(C)c(S(=O)(=O)c2ccccc2)c(OC(=O)c2c(F)cccc2F)n1,21,-18,26*,-15,11
CCOC(=O)C1CCN(C(=O)Nc2ccc3nc(-c4ccco4)c(-c4ccco4)nc3c2)CC1,·,11,·,4,·
O=C(NCCc1ccccc1Cl)[C@@H]1CCCN1C(=O)[C@@H](NS(=O)(=O)c1ccc(F)cc1F)c1ccccc1,-6,·,-7,·,·
C=CCN1C(=O)c2n[nH]c(C(C)C)c2C1c1ccc2c(c1)OCO2 (configuration not stated),1,·,0,·,·
Cn1cc2ccc([N+](=O)[O-])cc2n1,11,5,-7,0,·
COc1ccc(CN2C[C@@]3(O)CC[C@@H](O)[C@@H](OC)[C@@H]3[C@@]2(C)[C@H](O)CC=C(C)C)cc1,6,·,-1,·,·
O=C(NCc1ccco1)C12CN(Cc3ccccc3)CC1C(c1ccc([N+](=O)[O-])cc1)=NO2 (configuration not stated),15,-3,6,-7,·
CCOc1ccc(CCNC(=O)CN2C(=O)NC(CCSC)C2=O)cc1OCC (configuration not stated),11,-5,28*,0,5
O=C1[C@@H]2CSCN2C(=O)CN1Cc1c(F)cccc1Cl,-2,11,26*,4,-6
Fc1ccc(Nc2nc(-c3ccncc3)nc3ccccc23)cc1F,6,-5,38*,-11,36*
Cc1cc(C(=O)COC(=O)c2n[nH]c(=O)c3ccccc23)c(C)n1C,13,4,1,·,·
O=C(NC(=S)NCc1nc2ccccc2[nH]1)c1ccccc1F,-4,-12,-4,-4,·
Nc1ncnc2c1ncn2[C@@H]1O[C@H](C(=O)N[C@@H](CCc2ccccc2)C(=O)O)[C@@H](O)[C@H]1O,-7,·,-15,·,·
CC1CCN(C(=O)c2[nH]cnc2C(=O)N[C@@H](C)C(=O)OCc2ccccc2)CC1,-10,-2,25*,5,2
CCOC(=O)C1=C(C(=O)OCC)C2N(Cc3ccc(C#N)cc3)c3ccccc3[C@@]23C[C@@H](C(=O)OC)N(S(=O)(=O)c2ccc(OC)cc2)C3=N1 (some centres not stated),-2,·,-4,·,·
O=C(NC(=S)Nc1ccc2c(c1)OCCO2)c1ccccc1F,5,-9,10,-7,·
Cc1ccc(S(=O)(=O)N(CC2CO2)c2cc(Cl)ccc2Cl)cc1 (configuration not stated),10,-11,28*,0,1
Cc1ccsc1C(=O)OCC(=O)NC1CCCCC1,-1,·,29*,·,6
O=C1NC(c2ccc(Br)cc2)c2c(-c3ccccc3)n[nH]c21 (configuration not stated),6,·,7,·,·
COc1cccc(-c2onc3ccc(C(=O)/C=C/N(C)C)cc23)c1,2,12,35*,7,51*
COCCNCCCCOc1ccccc1-c1ccccc1,3,-16,5,-8,·
CCCCN(C(=O)CCCc1nc2ccccc2c(=O)[nH]1)c1c(N)n(CCCC)c(=O)[nH]c1=O,4,-4,1,5,·
